Data set [1] relates to HCT-116. The data set is described as follows: Antiproliferative activity against human HCT116 cells measured after 72 hrs by CCK8 assay. The format is functional, cell-based. The note with it: HCT-116, 72 h. The gist of the method:
(§1)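 Cells grown in RPMI 1640 with 10% FBS at 37 °C, 5% CO2; STR-authenticated and mycoplasma-checked. Seeded at 3000-5000 cells/well and left 24 h. Serial compound dilutions added for 72 h, with matched DMSO as control. Viability read by CCK8 kit using the standard protocol. IC50 values derived from at least three parallel experiments.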
A general note: Formazan colour is commonly taken as a measure of viable cells.

A short description of data set [2]: Cmax in tumor of human HCT116 cells xenografted BALB/c mouse at 80 mg/kg, po administered as single dose by LC-MS/MS analysis. Also on record: dose 80 mg/kg, route oral. It is filed as ADME, organism-based, Neoplasm. A digest of the protocol:
(§2)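 Tumour-bearing mice (n = 6 per group) given one oral dose of 80 mg/kg. Blood and tumour collected into heparinized tubes at 0, 0.25, 0.5, 1, 2, 4, 8, 12 and 24 h. Plasma obtained by centrifugation at 3000 rpm for 10 min. Samples stored at -80 °C and quantified by LC-MS/MS.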
In general terms: Xenograft models place foreign cells or tissue in a host animal.

The nature of data set [3]: Clearance in mouse liver microsomes at 10 uM preincubated for 5 mins followed by NADPH addition by LC-MS/MS analysis. The format is ADME, Microsome. The note with it: read-out: CLH. A digest of the protocol: (§3)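 Compound at 10 µM preincubated 5 min at 37 °C with human or mouse liver microsomes (0.5 mg/mL) in 100 mM phosphate, pH 7.4. Reaction started with 1 mM NADPH, stopped with cold acetonitrile, centrifuged and analysed by LC-MS/MS.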

Data set [4] is described as follows: Tmax in tumor of human HCT116 cells xenografted BALB/c mouse at 80 mg/kg, po administered as single dose by LC-MS/MS analysis. The format is ADME, organism-based, Neoplasm. The gist of the method: (§4)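 HCT116-xenografted mice (n = 6 per group) received a single oral 80 mg/kg dose. Blood and tumor were sampled at 0 to 24 h. Plasma was obtained by centrifugation at 3000 rpm for 10 min. Samples were stored at −80 °C and quantified by LC-MS/MS.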

For data set [5], the target named is T1, Glucocorticoid receptor (Homo sapiens, UniProt P04150).
T1 sequence (P04150 whole entry): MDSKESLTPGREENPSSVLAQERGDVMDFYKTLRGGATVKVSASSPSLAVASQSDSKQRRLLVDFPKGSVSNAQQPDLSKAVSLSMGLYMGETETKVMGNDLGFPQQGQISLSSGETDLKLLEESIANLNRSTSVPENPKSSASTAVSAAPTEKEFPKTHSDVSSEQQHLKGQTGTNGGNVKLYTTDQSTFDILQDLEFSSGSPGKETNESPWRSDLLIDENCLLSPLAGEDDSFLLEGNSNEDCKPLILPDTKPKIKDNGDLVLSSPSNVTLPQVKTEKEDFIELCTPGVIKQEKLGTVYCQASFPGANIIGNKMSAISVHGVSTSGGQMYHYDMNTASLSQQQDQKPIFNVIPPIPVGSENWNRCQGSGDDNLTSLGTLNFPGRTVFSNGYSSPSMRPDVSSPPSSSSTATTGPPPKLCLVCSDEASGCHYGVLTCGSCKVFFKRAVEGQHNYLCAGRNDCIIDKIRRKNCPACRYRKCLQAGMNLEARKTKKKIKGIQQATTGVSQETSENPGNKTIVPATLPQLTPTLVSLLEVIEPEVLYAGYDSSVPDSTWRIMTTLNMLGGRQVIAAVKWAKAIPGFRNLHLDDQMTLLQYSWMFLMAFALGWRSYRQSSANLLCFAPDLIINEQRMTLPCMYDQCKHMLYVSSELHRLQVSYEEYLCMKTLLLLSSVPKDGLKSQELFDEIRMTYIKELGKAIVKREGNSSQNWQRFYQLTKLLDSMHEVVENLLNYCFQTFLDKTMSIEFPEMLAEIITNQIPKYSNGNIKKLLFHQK
The data set is described as follows: Effect on glucocorticoid receptor phosphorylation in human HCT116 cells at 10 uM measured up to 48 hrs by Western blot analysis. The format is ADME, cell-based. A digest of the protocol: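 HCT116 cells treated with 0, 1, 5 or 10 µM for 24 h, or with 10 µM for 0, 4, 12, 24 or 48 h. Lysates separated by SDS-PAGE and blotted. Membranes blocked in 5% milk, primary antibodies overnight at 4 °C, HRP secondaries, chemiluminescent detection.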
(In general: Immunoblotting shows a protein as a band on a membrane.)

Data set [6] is described as follows: Stability of the compound in mouse plasma assessed as parent compound remaining at 1 uM measured immediately by LC-MS/MS analysis. The note with it: read-out: Stability. The format is ADME, cell-free. A digest of the protocol:
(§5)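 Compound diluted from 10 mM DMSO stock to 1 μM in mouse or human plasma and held at 37 °C in a water bath. Reactions were stopped with acetonitrile at 0, 10, 30, 60 and 90 min. Parent compound was quantified by LC-MS/MS as % remaining.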

A short description of data set [7]: AUC (0 to infinity) in plasma of human HCT116 cells xenografted BALB/c mouse at 80 mg/kg, po administered as single dose by LC-MS/MS analysis. The format is ADME, organism-based. Further details: dose 80 mg/kg, time infinity, route oral. A digest of the protocol: as §2
Data set [8] can be described thus: Tmax in plasma of human HCT116 cells xenografted BALB/c mouse at 80 mg/kg, po administered as single dose by LC-MS/MS analysis. The format is ADME, organism-based. A digest of the protocol: as §4
Data set [9] is described as follows: Stability of the compound in human plasma assessed as parent compound remaining at 1 uM measured after 30 mins by LC-MS/MS analysis. The format is ADME, cell-free. The note with it: read-out: Stability. The gist of the method:
as §5

Data set [10] concerns A549. Kind of data set: Antiproliferative activity against human A549 cells measured after 72 hrs by CCK8 assay. It is filed as functional, cell-based. The note with it: A549, 72 h. The gist of the method:
as §1

Data set [11] can be described thus: Half life in mouse liver microsomes at 10 uM preincubated for 5 mins followed by NADPH addition by LC-MS/MS analysis. It is filed as ADME, Microsome. The gist of the method:
as §3

Data set [12] can be described thus: Stability of the compound in human plasma assessed as parent compound remaining at 1 uM measured immediately by LC-MS/MS analysis. The format is ADME, cell-free. The note with it: read-out: Stability. A digest of the protocol:
as §5

A word on the IC50: it is the concentration that gives 50% inhibition. Low values mean greater potency in that assay, high ones weaker potency in that assay. As a reminder, the Cmax is the maximum level reached in the sampled fluid or tissue. The Tmax is the time from dosing to the highest level. Usually AUC(0-inf) stands for the area under the concentration-time curve extrapolated to infinity. The low end stands for less exposure, the high end for more exposure. The term half-life denotes how long it takes for the measured level to halve. The low end stands for rapid decline, the high end for slow decline.

The structures appear in SMILES notation.

For the compound `Cc1cc(C)c(S(=O)(=O)N(CC(=O)O)c2ccc(Nc3ccnc(N4CCNCC4)n3)cc2)c(C)c1`, the IC50 in data set [1] was 1.73 µM; in [10] it was more than 50 µM. In data set [2], this compound yielded a Cmax of 50000 ng/mL. The microsomal CLint at 10 µM in [3] came out at 10.3 µL/min/mg. Further, the Tmax in [4] worked out at 1 h; in data set [8] it was 0.5 h. In addition, the Activity result in data set [5] is on record as “Non-Toxic”. Also, the remaining at 0 min, 1 µM in data set [6] and in [12] was 100% throughout. Further, in data set [7], the AUC(0-inf) is 536 µg·h/mL. Besides, in data set [9], the remaining at 0.5 h, 1 µM amounted to 104%. In addition, the half-life at 10 µM in [11] came to 1.6 h.

The values above are taken from ChEMBL document CHEMBL4376883, “Discovery and Optimization of Small Molecules Targeting the Protein-Protein Interaction of Heat Shock Protein 90 (Hsp90) and Cell Division Cycle 37 as Orally Active Inhibitors for the Treatment of Colorectal Cancer” (J Med Chem, 2020).
